Data on 2 molecules can be found in ChEMBL document CHEMBL3526127, “Absorption, elimination, and metabolism of CS-1036, a novel α-amylase inhibitor in rats and monkeys, and the relationship between gastrointestinal distribution and suppression of glucose absorption” (Drug Metab Dispos, 2013).

A short description of data set [1]: Drug excretion in cynomolgus monkey urine at 3 mg/kg, iv administered as single dose after 0 to 48 hrs by scintillation counting method. The note with it: in vivo. Details: dose 3 mg/kg, route intravenous. Format: ADME, organism-based, Macaca fascicularis.
Data set [2] can be described thus: Drug excretion in F344 rat urine at 1 mg/kg, iv administered as single dose after 0 to 168 hrs by scintillation counting method. Format: ADME, organism-based. Also on record: dose 1 mg/kg, route intravenous. The note with it: in vivo. The essentials:
(§1)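 Fasted F344 rats (152–156 g iv via tail vein; 154–159 g oral; n = 4) received [14C]-labelled drug at 1 mg/kg (41.9 µCi/kg). Animals were kept in metabolic cages; urine and feces were collected to 168 h, and expired CO2 was trapped in 2-aminoethanol/2-methoxyethanol (1:1) to 48 h. Samples were counted by liquid scintillation (feces homogenized). Results are % of dose, mean ± S.D.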

Data set [3] in a line: Drug excretion in F344 rat urine at 1 mg/kg, po administered as single dose after 0 to 48 hrs by scintillation counting method. Format: ADME, organism-based. Also on record: dose 1 mg/kg, route oral. Conditions: in vivo. In outline: as §1
The subject of data set [4] is Cynomolgus monkey. In words: Total drug excretion in cynomolgus monkey at 3 mg/kg, po administered as single dose after 0 to 336 hrs by scintillation counting method. Details: dose 3 mg/kg, route oral. It is filed as ADME, organism-based, Macaca fascicularis. Conditions: in vivo. In outline:
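Fasted male cynomolgus monkeys (n = 4) were dosed with 14C-labelled drug at 3 mg/kg, iv via saphenous vein (191 µCi/kg) or orally by stomach catheter (156.5 µCi/kg). Urine, feces and cage-wash water were collected to 336 h. Radioactivity was measured by liquid scintillation counting, with feces homogenized in water, and expressed as % of dose.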

The subject of data set [5] is Cynomolgus monkey. The data set is described as follows: Drug excretion in cynomolgus monkey assessed as drug level found during cage washing at 3 mg/kg, po administered as single dose after 0 to 48 hrs by scintillation counting method. Format: ADME, organism-based, Macaca fascicularis. Also on record: dose 3 mg/kg, route oral. Conditions: in vivo. The essentials:
(§2)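 Fasted cynomolgus monkeys (n = 4) received [14C]-labelled drug at 3 mg/kg, iv via saphenous vein (191 µCi/kg) or orally by stomach catheter (156.5 µCi/kg). Urine, feces and water cage-wash were collected to 336 h. Samples were counted by liquid scintillation; feces were homogenized in 4-fold water. Results are % of dose, mean ± S.D.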

Data set [6] can be described thus: Drug excretion in cynomolgus monkey feces at 3 mg/kg, po administered as single dose after 0 to 336 hrs by scintillation counting method. It is filed as ADME, organism-based, Macaca fascicularis. Also on record: dose 3 mg/kg, route oral. Conditions: in vivo. The essentials:
as §2

Data set [7] can be described thus: Drug excretion in F344 rat expired air at 1 mg/kg, po administered as single dose after 0 to 48 hrs by scintillation counting method. It is filed as ADME, organism-based. Also on record: dose 1 mg/kg, route oral. Conditions: in vivo. The essentials: as §1
Data set [8] can be described thus: AUC (0 to infinity) in F344 rat at 3 mg/kg, iv administered as single dose by LC-MS/MS method. Also on record: time infinity, dose 3 mg/kg, route intravenous. Conditions: plasma. Format: ADME, organism-based. The essentials:
(§3)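 Fasted male F344 rats (146–185 g) or male cynomolgus monkeys (3.48–4.29 kg), n = 4 per dose, given single iv or oral dose of 0.3, 1.0, 3.0 or 10.0 mg/kg; monkeys dosed with 2-week washouts. Blood sampled to 48 h; plasma stored frozen. LC-MS/MS with deuterated internal standard. Noncompartmental analysis: AUClast by trapezoidal rule; AUC0–inf = AUClast + Ctz/terminal rate constant; mean ± S.D.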

A short description of data set [9]: AUC (0 to infinity) in cynomolgus monkey at 0.3 mg/kg, iv administered as single dose by LC-MS/MS method. It is filed as ADME, organism-based, Macaca fascicularis. Details: time infinity, dose 0.3 mg/kg, route intravenous. Conditions: plasma. The essentials: as §3
The nature of data set [10]: Half life in F344 rat at 0.3 mg/kg, iv administered as single dose by LC-MS/MS method. Conditions: in vivo. It is filed as ADME, organism-based. Details: dose 0.3 mg/kg, route intravenous. In outline: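 Fasted male F344 rats (146–185 g, n = 4 per dose) received single i.v. CS-1036. Plasma was sampled up to 48 h and analysed by LC-MS/MS. t1/2 came from noncompartmental regression of three or more log-transformed terminal-phase points. Mean ± S.D.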

The nature of data set [11]: Cmax in F344 rat at 3 mg/kg, po administered as single dose by LC-MS/MS method. It is filed as ADME, organism-based. Details: dose 3 mg/kg, route oral. The note with it: in vivo.
Data set [12] in a line: Clearance in cynomolgus monkey at 10 mg/kg, iv administered as single dose by LC-MS/MS method. It is filed as ADME, organism-based, Macaca fascicularis. The note with it: in vivo. Also on record: dose 10 mg/kg, route intravenous. The essentials: (§4)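 Fasted male F344 rats (146–185 g) and male cynomolgus monkeys (3.48–4.29 kg), n = 4 each, received a single iv dose; monkeys had 2-week washouts between doses. Blood was sampled up to 48 h and plasma stored at […]. Plasma parent was quantified by LC-MS/MS with a deuterated internal standard. CL = dose/AUC0–inf by noncompartmental analysis; mean ± S.D.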

The nature of data set [13]: AUClast in cynomolgus monkey at 0.3 mg/kg, iv administered as single dose by LC-MS/MS method. Format: ADME, organism-based, Macaca fascicularis. Details: time 0 - last, dose 0.3 mg/kg, route intravenous. The note with it: plasma. In outline:
as §3

Data set [14] is described as follows: AUClast in cynomolgus monkey at 10 mg/kg, po administered as single dose by LC-MS/MS method. Format: ADME, organism-based, Macaca fascicularis. Also on record: time 0 - last, dose 10 mg/kg, route oral. Conditions: plasma. The essentials: as §3
Data set [15] is described as follows: Volume of distribution at steady state in F344 rat at 1 mg/kg, iv administered as single dose by LC-MS/MS method. Conditions: in vivo, read-out: Vdss. Also on record: dose 1 mg/kg, route intravenous. It is filed as ADME, organism-based. The essentials: (§5)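 Male F344 rats (146–185 g) and male cynomolgus monkeys (3.48–4.29 kg), n = 4 each, fasted overnight, received single iv or oral doses of 0.3, 1.0, 3.0 or 10.0 mg/kg. Monkeys had 2-week washouts between doses. Plasma was sampled to 48 h and assayed by LC-MS/MS with deuterated internal standard. Noncompartmental analysis: tmax observed; t1/2 by regression on ≥3 terminal log points; Vss = dose·AUMC/(AUC0–inf)²; Foral = oral/iv AUC0–inf at the same dose.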

Data set [16] can be described thus: AUC (0 to infinity) in F344 rat at 0.3 mg/kg, iv administered as single dose by LC-MS/MS method. Conditions: plasma. It is filed as ADME, organism-based. Details: time infinity, dose 0.3 mg/kg, route intravenous. The essentials:
as §3

Data set [17] is described as follows: AUClast in F344 rat at 3 mg/kg, iv administered as single dose by LC-MS/MS method. Also on record: time 0 - last, dose 3 mg/kg, route intravenous. Format: ADME, organism-based. The note with it: plasma. The essentials:
as §3

A short description of data set [18]: Volume of distribution at steady state in F344 rat at 10 mg/kg, iv administered as single dose by LC-MS/MS method. It is filed as ADME, organism-based. The note with it: in vivo, read-out: Vdss. Also on record: dose 10 mg/kg, route intravenous. In outline: as §5
Data set [19] is described as follows: Oral bioavailability in F344 rat at 10 mg/kg administered as single dose by LC-MS/MS method. It is filed as ADME, organism-based. The note with it: in vivo. In outline: as §5
The nature of data set [20]: Clearance in cynomolgus monkey at 3 mg/kg, iv administered as single dose by LC-MS/MS method. It is filed as ADME, organism-based, Macaca fascicularis. Also on record: dose 3 mg/kg, route intravenous. The note with it: in vivo. In outline: as §4
Data set [21] in a line: Oral bioavailability in cynomolgus monkey at 10 mg/kg administered as single dose by LC-MS/MS method. Format: ADME, organism-based, Macaca fascicularis. The note with it: in vivo. The essentials:
as §5

Data set [22] in a line: Oral bioavailability in F344 rat at 1 mg/kg administered as single dose by LC-MS/MS method. Format: ADME, organism-based. Conditions: in vivo. In outline: as §5
Data set [23] is described as follows: AUC (0 to infinity) in cynomolgus monkey at 3 mg/kg, po administered as single dose by LC-MS/MS method. It is filed as ADME, organism-based, Macaca fascicularis. Details: dose 3 mg/kg, route oral, time infinity. The note with it: plasma. The essentials: as §3
A short description of data set [24]: Half life in cynomolgus monkey at 10 mg/kg, po administered as single dose by LC-MS/MS method. Format: ADME, organism-based, Macaca fascicularis. Conditions: in vivo. Also on record: dose 10 mg/kg, route oral. In outline: as §5
Data set [25] in a line: Tmax in cynomolgus monkey at 0.3 mg/kg, po administered as single dose by LC-MS/MS method. Conditions: in vivo. Details: dose 0.3 mg/kg, route oral. It is filed as ADME, organism-based, Macaca fascicularis. In outline: as §5
Data set [26] can be described thus: Volume of distribution at steady state in cynomolgus monkey at 1 mg/kg, iv administered as single dose by LC-MS/MS method. It is filed as ADME, organism-based, Macaca fascicularis. The note with it: in vivo, read-out: Vdss. Also on record: dose 1 mg/kg, route intravenous. The essentials:
as §5

The nature of data set [27]: AUClast in F344 rat at 0.3 mg/kg, po administered as single dose by LC-MS/MS method. Conditions: plasma. Details: time 0 - last, dose 0.3 mg/kg, route oral. It is filed as ADME, organism-based. The essentials:
as §3

Data set [28] is described as follows: Tmax in cynomolgus monkey at 10 mg/kg, po administered as single dose by LC-MS/MS method. Details: dose 10 mg/kg, route oral. Conditions: in vivo. It is filed as ADME, organism-based, Macaca fascicularis. The essentials: as §5

For the molecule `C[C@H]1O[C@@H](O[C@H]2[C@H](O)[C@@H](O)[C@@H](O[14C@H]3[14C@H](O)[14CH2]N[14C@@H]3[14CH2]O)O[C@@H]2CO)[C@H](O)[C@@H](O)[C@@H]1O`, the Drug excretion in [1] amounted to 80.13%; in data set [2] it was 77.21%; in data set [3] it was 13.34%; with Cynomolgus monkey [4], 95.15%; in the data set with Cynomolgus monkey [5] it was 0.76%; in [6], 88.13%. The Drug excretion in [7] was found to be 2.34%.
Turning to `C[C@H]1O[C@@H](O[C@H]2[C@H](O)[C@@H](O)[C@@H](O[C@H]3[C@H](O)CN[C@@H]3CO)O[C@@H]2CO)[C@H](O)[C@@H](O)[C@@H]1O`, the AUC(0-inf) is 18800 ng·h/mL in [8], 2010 ng·h/mL in data set [9], 1870 ng·h/mL in [16] and 191 ng·h/mL in data set [23]. Further, the half-life was 14.6 h in data set [10] and 12.6 h in [24]. The same molecule returned a Cmax in [11] of 113 ng/mL. The clearance in data set [12] turned out to be 2.25 mL/min/kg; in data set [20] it was 2.75 mL/min/kg. For the same molecule, the AUC(0-t) in [13] came to 2000 ng·h/mL; in data set [14], 869 ng·h/mL; in data set [17], 18700 ng·h/mL; in data set [27], 42.1 ng·h/mL. The Vd in data set [15] was found to be 0.237 L/kg; in data set [18] it was 0.222 L/kg; in data set [26], 0.271 L/kg. The bioavailability in data set [19] turned out to be 2.03%; in data set [21], 1.2%; in data set [22] it was 2.33%. For the same molecule, the Tmax in data set [25] and in [28] was 1.75 h each time.
